Laboratory results taken from ChEMBL document CHEMBL4364354, “A Bioreductive Prodrug of Cucurbitacin B Significantly Inhibits Tumor Growth in the 4T1 Xenograft Mice Model” (ACS Med Chem Lett, 2019).
The source made the active and inactive calls. The calls are words filed in the database; no cut-off is given here.

Columns and labels:
4T1 [1] = assay: Antitumor activity against mouse 4T1 cells implanted in BALB/c mouse assessed as tumor growth inhibition at 5 mg/kg/day, ip for 2 weeks measured daily during compound dosing by digital caliper method relative to control; assay type: functional; settings: 4T1, ip, 336 h, read-out: TGI
[2] = Toxicity in BALB/c mouse implanted with mouse 4T1 cells assessed as body weight at 5 mg/kg/day, ip for 2 weeks measured during compound dosing (reference value: -1.48 %); assay type: organism-based; settings: in vivo, 336 h
MCF7 [3] = assay: Cytotoxicity against human MCF7 cells assessed as reduction in cell viability incubated for 48 hrs by MTT assay; assay type: functional, cell-based; settings: for IC50: MCF7, 48 h
Method in brief: (§1)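 MTT assay on MCF-7 breast cancer cells and noncancerous Vero cells, with tamoxifen as positive control. One MCF-7 arm was pretreated with the NQO1 inhibitor dicoumarol. IC50 values are from three experiments. Cytotoxicity index is the IC50 of the prodrug in Vero cells relative to the parent cucurbitacin B IC50 in Vero cells.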

Vero = assay: Cytotoxicity against African green monkey Vero cells assessed as reduction in cell viability incubated for 48 hrs by MTT assay; assay type: cell-based; settings: Chlorocebus sabaeus; method in brief: as §1
[4] = target: T1, NAD(P)H dehydrogenase [quinone] 1 (Homo sapiens, UniProt P15559); assay: Prodrug activation in human MCF7 cells assessed as NQO1-mediated CuB release at 25 uM incubated for 24 hrs by HRMS analysis; assay type: cell-based; settings: mcf7, 24 h
T1 sequence (P15559 whole entry): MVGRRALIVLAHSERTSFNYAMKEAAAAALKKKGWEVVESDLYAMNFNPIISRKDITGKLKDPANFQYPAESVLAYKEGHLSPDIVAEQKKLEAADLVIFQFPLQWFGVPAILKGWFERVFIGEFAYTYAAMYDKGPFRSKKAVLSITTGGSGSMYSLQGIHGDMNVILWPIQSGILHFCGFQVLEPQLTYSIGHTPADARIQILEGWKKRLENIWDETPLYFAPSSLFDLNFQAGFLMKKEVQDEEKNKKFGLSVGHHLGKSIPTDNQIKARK

[5] = target: T1, NAD(P)H dehydrogenase [quinone] 1; assay: Prodrug activation in human MCF7 cells assessed as NQO1-mediated cucurbitacin B formation by ESI-TOFMS analysis; assay type: cell-based
MCF7 [6] = assay: Cytotoxicity against human MCF7 cells assessed as reduction in cell viability incubated for 48 hrs in presence of NQO1 inhibitor dicoumarol by MTT assay; assay type: functional, cell-based; settings: MCF7, 48 h; method in brief: as §1
[7] = target: T1, NAD(P)H dehydrogenase [quinone] 1; assay: Prodrug activation in human MCF7 cells assessed as appearance of extended m/z range to 1000 at 25 uM measured after 24 hrs by HRMS analysis; assay type: cell-based; settings: mcf7, 24 h
[8] = Drug uptake in human MCF7 cell lysate at 25 uM incubated for 24 hrs by HPLC analysis; assay type: ADME, subcellular; settings: mcf7, 24 h
Method in brief: (§2)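 MCF-7 cells were exposed to 25 μM prodrug for 24 h, then lysed. Prodrug concentrations in culture medium and in cell lysate were measured by HPLC against a calibration curve.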

[9] = Stability of the compound in DMEM medium with 10% FBS incubated for 72 hrs by HPLC analysis
Method in brief: (§3)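 Prodrugs were held in DMEM with 10% FBS for up to 72 h. The fraction of intact compound remaining over time was followed by HPLC.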

[10] = target: T1, NAD(P)H dehydrogenase [quinone] 1; assay: Prodrug activation in human MCF7 cells assessed as NQO1-mediated 6-hydroxy-4,4,5,7,8-pentamethylchroman-2-one formation at 25 uM incubated for 24 hrs by HRMS analysis; assay type: cell-based; settings: mcf7, 24 h
[11] = Drug uptake in human MCF7 cells assessed as compound remaining in culture medium at 25 uM incubated for 24 hrs by HPLC analysis; assay type: ADME, cell-based; settings: mcf7, 24 h; method in brief: as §2
[12] = Cytotoxicity index, ratio of compound IC50 to cucurbitacin B IC50 for cytotoxicity against African green monkey Vero cells by MTT assay; assay type: cell-based; settings: chlorocebus sabaeus, read-out: Ratio IC50; method in brief: as §1
[13] = target: T1, NAD(P)H dehydrogenase [quinone] 1; assay: Prodrug activation in human MCF7 cells assessed as NQO1-mediated CuB release in cell lysate at 25 uM incubated for 24 hrs by HPLC analysis; assay type: subcellular; settings: mcf7, 24 h
[14] = Stability of the compound in DMEM medium with 10% FBS assessed as compound remaining incubated for 24 hrs by HPLC analysis; method in brief: as §3
[15] = Toxicity in BALB/c mouse implanted with mouse 4T1 cells assessed as body weight at 3 mg/kg/day, ip for 2 weeks measured daily during compound dosing (reference value: -1.48 %); assay type: organism-based; settings: in vivo, 336 h
[16] = target: T1, NAD(P)H dehydrogenase [quinone] 1; assay: (§4) Prodrug activation in human MCF7 cells assessed as NQO1-mediated (R)-6-hydroxy-6-((2S,8S,9R,10R,13R,14S,16R,17R)-16-hydroxy-4,4,9,13,14-pentamethyl-2-(methyl(3-(methylamino)propyl)carbamoyloxy)-3,11-dioxo 2,3,4,7,8,9,10,11,12,13,14,15,16,17-tetradecahydro-1H-cyclopenta[a]phenanthren-17-yl)-2-methyl-5-oxohept-3-en-2-yl acetate metabolite formation at 25 uM incubated for 24 hrs by HPLC analysis; assay type: ADME, cell-based; settings: mcf7, 24 h
4T1 [17] = assay: Antitumor activity against mouse 4T1 cells implanted in BALB/c mouse assessed as tumor growth inhibition at 3 to 10 mg/kg/day, ip for 2 weeks measured daily during compound dosing by digital caliper method; assay type: functional, organism-based
[18] = Toxicity in BALB/c mouse implanted with mouse 4T1 cells assessed as body weight at 10 mg/kg/day, ip for 2 weeks measured daily during compound dosing (reference value: -1.48 %); assay type: organism-based; settings: in vivo, 336 h
[19] = target: T1, NAD(P)H dehydrogenase [quinone] 1; assay: Prodrug activation in human MCF7 cells assessed as NQO1-mediated (R)-6-hydroxy-6-((2S,8S,9R,10R,13R,14S,16R,17R)-16-hydroxy-4,4,9,13,14-pentamethyl-2-(methyl(3-(methylamino)propyl)carbamoyloxy)-3,11-dioxo 2,3,4,7,8,9,10,11,12,13,14,15,16,17-tetradecahydro-1H-cyclopenta[a]phenanthren-17-yl)-2-methyl-5-oxohept-3-en-2-yl acetate formation by ESI-TOFMS analysis; assay type: cell-based
[20] = target: T1, NAD(P)H dehydrogenase [quinone] 1; assay: Prodrug activation in human MCF7 cell lysate assessed as NQO1-mediated 1,3-dimethyltetrahydropyrimidin-2(1H)-one formation at 25 uM incubated for 24 hrs by HPLC analysis; assay type: subcellular; settings: mcf7, 24 h
4T1 [21] = assay: Antitumor activity against mouse 4T1 cells xenografted in BALB/c mouse assessed as tumor weight at 3 to 10 mg/kg/day, ip for 2 weeks (reference value: 500 to 700 mg); assay type: functional
[22] = target: T1, NAD(P)H dehydrogenase [quinone] 1; assay: as §4, with “acetate” for “acetate metabolite”, “HRMS” for “HPLC”; assay type: cell-based; settings: mcf7, 24 h
[23] = Toxicity in BALB/c mouse implanted with mouse 4T1 cells assessed as death at 3 mg/kg/day, ip measured after 1 day; assay type: organism-based; settings: in vivo, 24 h
Method in brief: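 BALB/c mice carrying 4T1 breast cancer cell tumours received the test agent once a day, dosed in mg/kg/d. An untreated control group ran alongside. Tumour volume and body weight were followed over the treatment period, survival was recorded after dosing began, and tumours were excised and weighed after sacrifice.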

[24] = Prodrug activation in human MCF7 cell cultured in DMEM medium with 10% FBS at 25 uM incubated for 24 hrs by HPLC analysis; assay type: cell-based; settings: mcf7, 24 h
[25] = target: T1, NAD(P)H dehydrogenase [quinone] 1; assay: Prodrug activation in human MCF7 cell lysate assessed as NQO1-mediated tetrahydropyrimidin-2(1H)-one formation at 25 uM incubated for 24 hrs by HPLC analysis; assay type: subcellular; settings: mcf7, 24 h
[26] = target: T1, NAD(P)H dehydrogenase [quinone] 1; assay: (§5) Prodrug activation in human MCF7 cells assessed as NQO1-mediated ((R)-6-((2S,8S,9R,10R,13R,14S,16R,17R)-2-(3-aminopropylcarbamoyloxy)-16-hydroxy-4,4,9,13,14-pentamethyl-3,11-dioxo-2,3,4,7,8,9,10,11,12,13,14,15,16,17-tetradecahydro-1H-cyclopenta[a]phenanthren-17-yl)-6-hydroxy-2-methyl-5-oxohept-3-en-2-yl acetate metabolite formation at 25 uM incubated for 24 hrs by HPLC analysis; assay type: ADME, cell-based; settings: mcf7, 24 h
[27] = target: T1, NAD(P)H dehydrogenase [quinone] 1; assay: Prodrug activation in human MCF7 cells assessed as NQO1-mediated ((R)-6-((2S,8S,9R,10R,13R,14S,16R,17R)-2-(3-aminopropylcarbamoyloxy)-16-hydroxy-4,4,9,13,14-pentamethyl-3,11-dioxo-2,3,4,7,8,9,10,11,12,13,14,15,16,17-tetradecahydro-1H-cyclopenta[a]phenanthren-17-yl)-6-hydroxy-2-methyl-5-oxohept-3-en-2-yl acetate formation by ESI-TOFMS analysis; assay type: cell-based
[28] = target: T1, NAD(P)H dehydrogenase [quinone] 1; assay: as §5, with “acetate” for “acetate metabolite”, “HRMS” for “HPLC”; assay type: cell-based; settings: mcf7, 24 h

Compound | inhibition (MCF7 [3]) | Activity (Vero) | Drug metabolism [4] | Drug metabolism [5] | IC50 (MCF7 [3]) [µM] | IC50 (MCF7 [6]) [µM] | Drug metabolism [7] | Drug uptake [8] | Stability [9] | IC50 (Vero) [µM] | Drug metabolism [10] | selectivity ratio [12] | Drug metabolism [13] | Stability [14] [%] | also measured
CC/C(=C(\c1ccccc1)c1ccc(OCCN(C)C)cc1)c1ccccc1 [TAMOXIFEN] |  |  |  |  |  |  |  |  |  |  |  |  |  |  | inhibition in vivo at 5 mg/kg/day (4T1 [1]): 55%; Activity [2]: 4.99%
Cc1c(C)c2c(c(C)c1O)C(C)(C)CC(=O)O2 | inactive | Non-Toxic |  |  |  |  |  |  |  |  |  |  |  |  | 
CC(=O)OC(C)(C)/C=C/C(=O)[C@](C)(O)[C@H]1[C@H](O)C[C@@]2(C)[C@@H]3CC=C4[C@@H](C[C@H](OC(=O)CC(C)(C)C5=C(C)C(=O)C(C)=C(C)C5=O)C(=O)C4(C)C)[C@]3(C)C(=O)C[C@]12C |  |  | Metabolite_Detected | Metabolite_Detected | 16.6 | > 100 | Metabolite_Notdetected | Not Active | Stable | 0.07 | Metabolite_Detected | 1.75 | Metabolite_Detected | > 90 | Drug uptake [11]: 6.21 µM
CC(=O)OC(C)(C)/C=C/C(=O)[C@](C)(O)[C@H]1[C@H](O)C[C@@]2(C)[C@@H]3CC=C4[C@@H](C[C@H](OC(=O)N(C)CCCN(C)C(=O)CC(C)(C)C5=C(C)C(=O)C(C)=C(C)C5=O)C(=O)C4(C)C)[C@]3(C)C(=O)C[C@]12C |  |  | Metabolite_Detected | Metabolite_Detected | 18.1 | > 100 | Metabolite_Notdetected | Not Active | Stable | 12.4 | Metabolite_Detected | 310 | Metabolite_Detected | > 90 | inhibition in vivo at 5 mg/kg/day (4T1 [1]): 53.8%; Drug uptake [11]: 8.39 µM; Activity [15]: 6.46%; Drug metabolism [16]: Metabolite_Detected; TGI (4T1 [17]): Active; Activity [18]: -2.49%; Drug metabolism [19]: Metabolite_Detected; Drug metabolism [20]: Metabolite_Notdetected; Activity [2]: 5.27%; Activity (4T1 [21]): <400 mg; Drug metabolism [22]: Metabolite_Detected
CC(=O)OC(C)(C)/C=C/C(=O)[C@](C)(O)[C@H]1[C@H](O)C[C@@]2(C)[C@@H]3CC=C4[C@@H](C[C@H](O)C(=O)C4(C)C)[C@]3(C)C(=O)C[C@]12C |  |  |  |  | 12 | 9.72 |  |  |  | 0.04 |  |  |  |  | Activity [23]: Toxic
CN1CCCN(C)C1=O | inactive | Non-Toxic |  |  |  |  |  |  |  |  |  |  |  |  | 
O=C1NCCCN1 | inactive | Non-Toxic |  |  |  |  |  |  |  |  |  |  |  |  | 
CC(=O)OC(C)(C)/C=C/C(=O)[C@](C)(O)[C@H]1[C@H](O)C[C@@]2(C)[C@@H]3CC=C4[C@@H](C[C@H](OC(=O)NCCCNC(=O)CC(C)(C)C5=C(C)C(=O)C(C)=C(C)C5=O)C(=O)C4(C)C)[C@]3(C)C(=O)C[C@]12C |  |  | Metabolite_Detected | Metabolite_Detected | 15.4 | > 100 | Metabolite_Notdetected | Not Active | Stable | 1.87 | Metabolite_Detected | 46.8 | Metabolite_Detected | > 90 | Drug metabolism [24]: Metabolite_Detected; Drug metabolism [25]: Metabolite_Notdetected; Drug metabolism [26]: Metabolite_Detected; Drug metabolism [27]: Metabolite_Detected; Drug metabolism [28]: Metabolite_Detected
Cc1c2ccncc2c(C)c2c1[nH]c1ccccc12 [ELLIPTECINE] |  |  |  |  |  |  |  |  |  | 4.06 |  |  |  |  | 
